In ChEMBL document CHEMBL5058577, “EUbOPEN Chemogenomics Library 2 (Multiplex)” (2022):

Test system: U2OS
Assay: Multiplex assay against U2OS
Format: toxicity, cell-based
Settings: human
Method in brief: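 Per cents of healthy-nucleus cells form the tubulin, mitochondrial-mass and membrane-permeability phenotype values. Live cells were stained at seeding with Hoechst33342, BioTracker Green Microtubule Cytoskeleton Dye, MitoTracker Red and Annexin V Alexa Fluor 680. After compound addition they were imaged on a CQ1 microscope at 37°C and 5% CO2, and CellPathfinder machine-learning gating split them into Hoechst high-intensity objects or normal cells, normal cells into healthy, pyknosed or fragmented nuclei, and pyknosed cells into mitotic or apoptotic.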

[1] = 12 h, 1 µM, compound concentration 1 uM, replicate 1
[2] = 12 h, 1 µM, compound concentration 1 uM, replicate 2
[3] = 12 h, 10 µM, compound concentration 10 uM, replicate 1
[4] = 12 h, 10 µM, compound concentration 10 uM, replicate 2
[5] = 24 h, 1 µM, compound concentration 1 uM, replicate 1
[6] = 24 h, 1 µM, compound concentration 1 uM, replicate 2
[7] = 24 h, 10 µM, compound concentration 10 uM, replicate 1
[8] = 24 h, 10 µM, compound concentration 10 uM, replicate 2
[9] = 48 h, 1 µM, compound concentration 1 uM, replicate 1
[10] = 48 h, 1 µM, compound concentration 1 uM, replicate 2
[11] = 48 h, 10 µM, compound concentration 10 uM, replicate 1
[12] = 48 h, 10 µM, compound concentration 10 uM, replicate 2

## Cc1nc2ccc(Oc3ccc(F)cc3)cc2c(=O)n1C[C@H]1CCCN(C(C)C)C1.Cl
[1]
  Population Apoptotic (%): 83%
  Population Fragmented Nuclei (%): 25%
  Population Healthy Nuclei (%): 64%
  Population Hoechst High Intensity Objects (%): 3%
  Population Membrane Permeable-Phenotype (%): 9%
  Population Mitochondria Different-Phenotype (%): 3%
  Population Mitotic Cells (%): 16%
  Population Normal (%): 96%
  Population Pyknosed Nuclei (%): 10%
  Population Tubulin-Different-Phenotype (%): 7%
  Total Cell Count: 244
[2]
  Population Apoptotic (%): 60%
  Population Fragmented Nuclei (%): 14%
  Population Healthy Nuclei (%): 81%
  Population Hoechst High Intensity Objects (%): 1%
  Population Membrane Permeable-Phenotype (%): 17%
  Population Mitochondria Different-Phenotype (%): 7%
  Population Mitotic Cells (%): 40%
  Population Normal (%): 98%
  Population Pyknosed Nuclei (%): 4%
  Population Tubulin-Different-Phenotype (%): 9%
  Total Cell Count: 125
[3]
  Population Apoptotic (%): 65%
  Population Fragmented Nuclei (%): 25%
  Population Healthy Nuclei (%): 59%
  Population Hoechst High Intensity Objects (%): 3%
  Population Membrane Permeable-Phenotype (%): 58%
  Population Mitochondria Different-Phenotype (%): 61%
  Population Mitotic Cells (%): 35%
  Population Normal (%): 96%
  Population Pyknosed Nuclei (%): 15%
  Population Tubulin-Different-Phenotype (%): 63%
  Total Cell Count: 268
[4]
  Population Apoptotic (%): 78%
  Population Fragmented Nuclei (%): 24%
  Population Healthy Nuclei (%): 58%
  Population Hoechst High Intensity Objects (%): 4%
  Population Membrane Permeable-Phenotype (%): 25%
  Population Mitochondria Different-Phenotype (%): 75%
  Population Mitotic Cells (%): 21%
  Population Normal (%): 95%
  Population Pyknosed Nuclei (%): 17%
  Population Tubulin-Different-Phenotype (%): 47%
  Total Cell Count: 86
[5]
  Population Apoptotic (%): 78%
  Population Fragmented Nuclei (%): 23%
  Population Healthy Nuclei (%): 65%
  Population Hoechst High Intensity Objects (%): 4%
  Population Membrane Permeable-Phenotype (%): 7%
  Population Mitochondria Different-Phenotype (%): 5%
  Population Mitotic Cells (%): 21%
  Population Normal (%): 95%
  Population Pyknosed Nuclei (%): 10%
  Population Tubulin-Different-Phenotype (%): 4%
  Total Cell Count: 276
[6]
  Population Apoptotic (%): 80%
  Population Fragmented Nuclei (%): 21%
  Population Healthy Nuclei (%): 71%
  Population Hoechst High Intensity Objects (%): 2%
  Population Membrane Permeable-Phenotype (%): 11%
  Population Mitochondria Different-Phenotype (%): 9%
  Population Mitotic Cells (%): 20%
  Population Normal (%): 97%
  Population Pyknosed Nuclei (%): 6%
  Population Tubulin-Different-Phenotype (%): 8%
  Total Cell Count: 146
[7]
  Population Apoptotic (%): 77%
  Population Fragmented Nuclei (%): 25%
  Population Healthy Nuclei (%): 57%
  Population Hoechst High Intensity Objects (%): 4%
  Population Membrane Permeable-Phenotype (%): 37%
  Population Mitochondria Different-Phenotype (%): 63%
  Population Mitotic Cells (%): 22%
  Population Normal (%): 95%
  Population Pyknosed Nuclei (%): 16%
  Population Tubulin-Different-Phenotype (%): 47%
  Total Cell Count: 297
[8]
  Population Apoptotic (%): 76%
  Population Fragmented Nuclei (%): 22%
  Population Healthy Nuclei (%): 52%
  Population Hoechst High Intensity Objects (%): 6%
  Population Membrane Permeable-Phenotype (%): 22%
  Population Mitochondria Different-Phenotype (%): 62%
  Population Mitotic Cells (%): 23%
  Population Normal (%): 93%
  Population Pyknosed Nuclei (%): 24%
  Population Tubulin-Different-Phenotype (%): 40%
  Total Cell Count: 91
[9]
  Population Apoptotic (%): 84%
  Population Fragmented Nuclei (%): 19%
  Population Healthy Nuclei (%): 69%
  Population Hoechst High Intensity Objects (%): 1%
  Population Membrane Permeable-Phenotype (%): 7%
  Population Mitochondria Different-Phenotype (%): 5%
  Population Mitotic Cells (%): 15%
  Population Normal (%): 98%
  Population Pyknosed Nuclei (%): 10%
  Population Tubulin-Different-Phenotype (%): 4%
  Total Cell Count: 371
[10]
  Population Apoptotic (%): 93%
  Population Healthy Nuclei (%): 72%
  Population Hoechst High Intensity Objects (%): 0%
  Population Mitotic Cells (%): 6%
  Population Normal (%): 99%
  Population Pyknosed Nuclei (%): 7%
  Population Tubulin-Different-Phenotype (%): 6%
  Total Cell Count: 213
[11]
  Population Apoptotic (%): 77%
  Population Fragmented Nuclei (%): 29%
  Population Healthy Nuclei (%): 54%
  Population Hoechst High Intensity Objects (%): 5%
  Population Membrane Permeable-Phenotype (%): 29%
  Population Mitochondria Different-Phenotype (%): 36%
  Population Mitotic Cells (%): 22%
  Population Normal (%): 94%
  Population Pyknosed Nuclei (%): 16%
  Population Tubulin-Different-Phenotype (%): 23%
  Total Cell Count: 380
[12]
  Population Apoptotic (%): 88%
  Population Healthy Nuclei (%): 51%
  Population Hoechst High Intensity Objects (%): 8%
  Population Membrane Permeable-Phenotype (%): 27%
  Population Mitochondria Different-Phenotype (%): 41%
  Population Mitotic Cells (%): 11%
  Population Normal (%): 91%
  Population Pyknosed Nuclei (%): 19%
  Population Tubulin-Different-Phenotype (%): 35%
  Total Cell Count: 103
